These results are taken from ChEMBL document CHEMBL6114938, “Design, synthesis, and biological evaluation of pyrazole-ciprofloxacin hybrids as antibacterial and antibiofilm agents against Staphylococcus aureus” (RSC Med Chem, 2025).

Structures are written as SMILES. ≈ marks a conversion by molar mass, not a printed value.

The term MIC denotes the lowest concentration that inhibits growth of the organism. Usually CC50 stands for the concentration giving 50% cytotoxicity.

In data set [1] the test system is Staphylococcus aureus. As to the kind of experiment: Antibacterial activity against Staphylococcus aureus ATCC 29213 assessed as inhibition of bacterial growth incubated for 18 to 24 hrs by two-fold serial dilution method. It is filed as functional. To be noted: time 18-24 hrs. In short, it runs like this: (§1)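 Broth microdilution in cation-adjusted Mueller Hinton broth with two-fold serial dilutions. Inoculum came from overnight cultures on Mueller Hinton agar, set to OD600 0.08-0.1 and diluted 100-fold, then added 1:1 to the compound wells. Plates were incubated at 37 °C for 18-24 h and read visually. MIC is the lowest concentration with no turbidity.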

For another data set, the system named is Pseudomonas aeruginosa. As to the kind of experiment: Antibacterial activity against Pseudomonas aeruginosa PAO1 ATCC 15692 assessed as inhibition of bacterial growth incubated for 18 to 24 hrs by two-fold serial dilution method. To be noted: time 18-24 hrs. It is filed as functional. In short, it runs like this: as §1
The test system of data set [2] is Mycobacterium tuberculosis. As to the kind of experiment: Antimycobacterial activity against Mycobacterium tuberculosis H37Ra ATCC 25177 assessed as inhibition of bacterial growth incubated for 10 days by liquid broth microdilution method. It is filed as functional. Particulars: H37Ra ATCC 25177, 240 h, time 10 day. In short, it runs like this: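 Log-phase H37Ra (OD₆₀₀ 0.4–0.6) was grown in 7H9 with D-pantothenic acid, amino acids, 0.2% glycerol, 0.05% Tween 80 and 10% ADS, then diluted to OD₆₀₀ 0.005 (1.0×10⁶ CFU/ml). Compounds were two-fold serially diluted in 7H9, and plates were incubated for 10 days at 37 °C in 5% CO₂. MIC was the lowest concentration without visible turbidity.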
(In broth dilution the organism is exposed to a series of concentrations in liquid medium.)

The subject of data set [3] is Staphylococcus aureus. As to the kind of experiment: Potency index, ratio of ciprofloxacin MIC to test compound MIC for antibacterial activity against Staphylococcus aureus ATCC 29213. It counts as functional.
Data set [4] concerns Staphylococcus aureus. Kind of data set: Antibacterial activity against one-step ciprofloxacin resistant mutant of Staphylococcus aureus ATCC 29213 assessed as inhibition of bacterial growth by liquid broth microdilution assay. It is filed as functional. In short, it runs like this: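 One-step ciprofloxacin-resistant mutants were raised by plating log-phase cells adjusted to 10¹⁰ CFU/ml on ciprofloxacin-containing Mueller-Hinton agar for 48 h at 37 °C, then passaging picked colonies on ciprofloxacin plates. Mutants with a more than eightfold rise in ciprofloxacin MIC were kept. MIC was read by broth microdilution: two-fold dilutions in cation-adjusted MHB, and inoculum of OD₆₀₀ 0.08–0.1 diluted hundredfold. Plates ran 18–24 h at 37 °C, and MIC was the lowest concentration with no visible turbidity.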

Data set [5] deals with Staphylococcus aureus. As to the kind of experiment: Antibiofilm activity against Staphylococcus aureus ATCC 29213 assessed as inhibition of biofilm formation incubated for 24 hrs by crystal violet staining based analysis. It counts as functional. In short, it runs like this: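 Biofilm formation assay with inoculum at OD600 0.015 from overnight culture. Twelve two-fold dilutions (128 to 0.06 µg/ml) were made in MHB with 2% sucrose in flat-bottom polystyrene wells and incubated at 37 °C for 24 h. Wells were washed with PBS pH 7.4, fixed with methanol, stained with 0.1% crystal violet, eluted with 95% ethanol and read at A595. MBIC50 is the lowest concentration giving ≥50% inhibition versus untreated culture.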

Data set [6] deals with Staphylococcus aureus. As to the kind of experiment: Bactericidal activity against Staphylococcus aureus ATCC 29213 assessed as log reduction in bacterial load at 4X to 8XMIC measured within 9 hrs by time-kill kinetics analysis. It is filed as functional. In short, it runs like this: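 Time-kill: log-phase cultures at OD600 0.005 were exposed to 1×, 4× and 8× MIC at 37 °C. Viable counts (CFU/ml) were taken by plating 10-fold serial dilutions at 2, 4, 6, 8, 10 and 24 h. Curves plot log10 CFU/ml against time over 24 h.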

Data set [7] in a line: Cytotoxicity against human HepG2 cells assessed as reduction in cell viability incubated for 48 hrs by MTT assay. It is filed as toxicity, cell-based. In short, it runs like this:
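MTT viability assay in HepG2 cells seeded at 1000-4000 per well and allowed to adhere overnight. Compounds were tested at 1000-0.78 µg/mL for 48 h in fresh medium. MTT 0.5 mg/mL was added for 4 h at 37 °C, formazan was dissolved in DMSO, and absorbance was read at 570 nm.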

For data set [8], the system named is Staphylococcus aureus. Kind of data set: Antibacterial activity against Staphylococcus aureus NCTC 4163 assessed as inhibition of bacterial growth incubated for 18 hrs by twofold microdilution method. It counts as functional.
The subject of data set [9] is Staphylococcus aureus. Kind of data set: Antibacterial activity against Staphylococcus aureus ATCC 25923 assessed as inhibition of bacterial growth incubated for 18 hrs by twofold microdilution method. It is filed as functional.
In data set [10] the test system is Staphylococcus aureus. As to the kind of experiment: Antibacterial activity against Staphylococcus aureus ATCC 6538 assessed as inhibition of bacterial growth incubated for 18 hrs by twofold microdilution method. It counts as functional.
Data set [11] deals with Staphylococcus aureus. As to the kind of experiment: Antibacterial activity against Staphylococcus aureus ATCC 29213 assessed as inhibition of bacterial growth incubated for 18 hrs by twofold microdilution method. It is filed as functional.
Another data set has as its system Escherichia coli. As to the kind of experiment: Antibacterial activity against Escherichia coli ATCC 25922 assessed as inhibition of bacterial growth incubated for 18 hrs by twofold microdilution method. It is filed as functional.
The subject of data set [12] is Staphylococcus aureus. Kind of data set: Antibacterial activity against methicillin-resistant Staphylococcus aureus assessed as inhibition of bacterial growth. It counts as functional.

In the case of `Cc1cc(-c2ccn(-c3ccc(NC(=O)CN4CCN(c5cc6c(cc5F)c(=O)c(C(=O)O)cn6C5CC5)CC4)cc3)n2)ccc1F`, the MIC was 16 µg/mL (≈ 25.1 µM) with Staphylococcus aureus [1], 128 µg/mL (≈ 200 µM) in the data set on Pseudomonas aeruginosa and 4 µg/mL (≈ 6.26 µM) in [2].
In the case of `COc1ccc(-c2ccn(-c3ccc(NC(=O)CN4CCN(c5cc6c(cc5F)c(=O)c(C(=O)O)cn6C5CC5)CC4)cc3)n2)cc1OC`, the minimum inhibitory concentration (MIC) with Staphylococcus aureus [1] was determined as 0.125 µg/mL (≈ 0.187 µM); in the data set on Pseudomonas aeruginosa it was 128 µg/mL (≈ 192 µM); in data set [2], 16 µg/mL (≈ 24 µM); in the data set with Staphylococcus aureus [4] it was 0.25 µg/mL (≈ 0.375 µM). Also, in the data set with Staphylococcus aureus [3], the Ratio is 2. Moreover, the MBIC50 with Staphylococcus aureus [5] was found to be 0.3 µg/mL. Moreover, the Activity result in the data set with Staphylococcus aureus [6] is given as “>=3 log10CFU/ml”. The cytotoxic concentration (CC50) at 48 h in [7] was at least 592 µg/mL.
In the case of `O=C(O)c1cn(C2CC2)c2cc(N3CCN(C(=O)CCl)CC3)c(F)cc2c1=O`, the minimal inhibitory concentration (MIC) in the data set on Staphylococcus aureus [8], in the data set on Staphylococcus aureus [9], with Staphylococcus aureus [10], with Staphylococcus aureus [11] and with Escherichia coli was 0.1 µg/mL (≈ 0.245 µM) in each case.
For `CC/C(=C(\c1ccccc1)c1ccc(OCCN(C)C)cc1)c1ccccc1` [TAMOXIFEN], in data set [7], the 50% cytotoxic concentration (CC50) at 48 h was 3.7 µg/mL (≈ 9.95 µM).
With `O=C(CN1CCN(c2cc3c(cc2F)c(=O)c(C(=O)O)cn3C2CC2)CC1)Nc1ccc(-n2ccc(-c3ccc4c(c3)OCO4)n2)cc1`, the MIC amounted to 0.5 µg/mL (≈ 0.768 µM) in the data set on Staphylococcus aureus [1], 64 µg/mL (≈ 98.4 µM) in the data set with Pseudomonas aeruginosa, 32 µg/mL (≈ 49.2 µM) in [2] and 32 µg/mL (≈ 49.2 µM) with Staphylococcus aureus [4]. For the same compound, in the data set with Staphylococcus aureus [5], the MBIC50 stood at 1.84 µg/mL. In addition, in data set [7], the cytotoxic concentration (CC50) at 48 h is over 1000 µg/mL.
For `O=C(CN1CCN(c2cc3c(cc2F)c(=O)c(C(=O)O)cn3C2CC2)CC1)Nc1ccc(-n2ccc(-c3ccccc3Cl)n2)cc1`, the minimal inhibitory concentration (MIC) was 1 µg/mL (≈ 1.56 µM) in the data set on Staphylococcus aureus [1], 16 µg/mL (≈ 25 µM) in the data set with Pseudomonas aeruginosa and 4 µg/mL (≈ 6.24 µM) in data set [2].
With `O=C(CN1CCN(c2cc3c(cc2F)c(=O)c(C(=O)O)cn3C2CC2)CC1)Nc1ccc(-n2ccc(-c3ccc(Cl)cc3)n2)cc1`, the minimum inhibitory concentration (MIC) in the data set with Staphylococcus aureus [1] is 1 µg/mL (≈ 1.56 µM); with Pseudomonas aeruginosa, 128 µg/mL (≈ 200 µM); in [2], 64 µg/mL (≈ 99.8 µM).
For the compound `O=C(O)c1ccc(-c2nn(-c3ccc(C(F)(F)F)cc3)cc2CNc2ccc(Br)c(C(F)(F)F)c2)cc1`, in the data set with Staphylococcus aureus [12], the MIC is under 1 µg/mL.
For `COc1ccc(-c2ccn(-c3ccc(NC(=O)CN4CCN(c5cc6c(cc5F)c(=O)c(C(=O)O)cn6C5CC5)CC4)cc3)n2)cc1`, the results for the MIC (in the data set with Staphylococcus aureus [1]; in the data set with Pseudomonas aeruginosa; in data set [2]) were 4 µg/mL (≈ 6.28 µM), 32 µg/mL (≈ 50.3 µM) and 8 µg/mL (≈ 12.6 µM), respectively.
For `O=C(CN1CCN(c2cc3c(cc2F)c(=O)c(C(=O)O)cn3C2CC2)CC1)Nc1ccc(-n2ccc(-c3cc4ccccc4o3)n2)cc1`, the figures for the minimum inhibitory concentration (MIC) (with Staphylococcus aureus [1]; in the data set on Pseudomonas aeruginosa; in data set [2]) were 1 µg/mL (≈ 1.55 µM), 32 µg/mL (≈ 49.5 µM) and 2 µg/mL (≈ 3.09 µM), respectively.
For `O=C(CN1CCN(c2cc3c(cc2F)c(=O)c(C(=O)O)cn3C2CC2)CC1)Nc1ccc(-n2ccc(-c3ccc(Br)cc3)n2)cc1`, in that order: 32 µg/mL (≈ 46.7 µM), 128 µg/mL (≈ 187 µM) and 16 µg/mL (≈ 23.3 µM).
For `O=C(CN1CCN(c2cc3c(cc2F)c(=O)c(C(=O)O)cn3C2CC2)CC1)Nc1ccc(-n2ccc(-c3ccc(Cl)cc3Cl)n2)cc1`, in that order: 16 µg/mL (≈ 23.7 µM), over 128 µg/mL and 64 µg/mL (≈ 94.7 µM).
